Results reported in ChEMBL document CHEMBL1151458, “Comparative analysis of the bactericidal activities of amphibian peptide analogues against multidrug-resistant nosocomial bacterial strains” (2008).
Active and inactive are the calls of the source. The calls are words filed in the database; no cut-off is given here.

Key:
Enterococcus faecium [1] = experiment: Bactericidal activity against Enterococcus faecium isolate 6 with AMP-AMC-CLI-CRO-CTX-CIP-ERY-GEN-KAN-LVX-SXT-VAN resistance phenotype assessed as concentration required for >= 3 log10 CFU/ml reduction in viable bacteria in sodium phosphate buffer at pH 7.4 after 1.5 hrs by liquid microdilution assay; type: functional
In short: (§1)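 Clinical multidrug-resistant isolates grown to mid-log in tryptone soy broth and stored frozen. Exponential cells resuspended in 10 mM sodium phosphate buffer, pH 7.4, at 1 × 10^7 CFU/ml; 10 μl incubated with graded peptide concentrations in 100 μl at 37°C for 1.5 h. Plated on tryptone soy agar, CFU read after 24 h at 37°C. Peptide stocks in 20% ethanol.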

Staphylococcus aureus [2] = experiment: Bactericidal activity against Staphylococcus aureus isolate 1 with AMC-AMP-CIP-ERY-GEN-OXA-RIF resistance phenotype assessed as concentration required for >= 3 log10 CFU/ml reduction in viable bacteria in sodium phosphate buffer at pH 7.4 after 1.5 hrs by liquid microdilution assay; type: functional; in short: as §1
Pseudomonas aeruginosa [3] = experiment: Bactericidal activity against Pseudomonas aeruginosa isolate 1 with AMP-CFZ-CIP-CTX-CXM-GEN-LVX-SXT-TET resistance phenotype assessed as concentration required for >= 3 log10 CFU/ml reduction in viable bacteria in 20% heat-inactivated human serum after 1.5 hrs by liquid microdilution assay; type: functional
In short: (§2)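 The buffer microdilution kill assay (1 × 10^7 CFU/ml mid-log cells, 10 μl in 100 μl, 37°C, 1.5 h, CFU on tryptone soy agar after 24 h) with serum added to 20% or 40% final. Serum was pooled from five healthy donors, clotted at room temperature, spun at 300 × g and heat-inactivated at 56°C for 30 min.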

Pseudomonas aeruginosa [4] = experiment: Bactericidal activity against Pseudomonas aeruginosa isolate 2 with AMP-CFZ-CIP-CTX-CXM-GEN-LVX-IPM-MEM-SXT-TET resistance phenotype assessed as concentration required for >= 3 log10 CFU/ml reduction in viable bacteria in sodium phosphate buffer at pH 7.4 after 1.5 hrs by liquid microdilution assay; type: functional; in short: as §1
Staphylococcus aureus [5] = experiment: Bactericidal activity against Staphylococcus aureus isolate 3 with AMC-AMP-CIP-ERY-GEN-LVX-OXA resistance phenotype assessed as concentration required for >= 3 log10 CFU/ml reduction in viable bacteria in sodium phosphate buffer at pH 7.4 after 1.5 hrs by liquid microdilution assay; type: functional; in short: as §1
Acinetobacter baumannii [6] = experiment: Bactericidal activity against Acinetobacter baumannii isolate 3 with AMP-AMC-CFZ-CIP-IPM-SXT-TET-TOB resistance phenotype assessed as concentration required for >= 3 log10 CFU/ml reduction in viable bacteria in 20% heat-inactivated human serum after 1.5 hrs by liquid microdilution assay; type: functional; in short: as §2
Enterococcus faecium [7] = experiment: Antimicrobial activity against Enterococcus faecium isolate 3 with AMP-CIP-CTX-ERY-GEN-LVX-SXT-TEC-VAN resistance phenotype assessed as time to kill at twofold the bactericidal concentration; type: functional, organism-based
In short: (§3)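 Time-kill in 10 mM sodium phosphate buffer, pH 7.4: 1 × 10^7 CFU/ml mid-log clinical isolate (10 μl) exposed at 37°C to peptide at the 1.5-h bactericidal concentration or twofold that, in 100 μl. Samples taken from 2 min onward, plated on tryptone soy agar, CFU counted after 24 h at 37°C. Killing taken as ≥3 log10 CFU/ml drop.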

Staphylococcus aureus [8] = experiment: Antimicrobial activity against Staphylococcus aureus isolate 1 with AMC-AMP-CIP-ERY-GEN-OXA-RIF resistance phenotype at bactericidal concentration within 30 mins; type: functional, organism-based; in short: as §3
Enterococcus faecium [9] = experiment: Antimicrobial activity against Enterococcus faecium isolate 3 with AMP-CIP-CTX-ERY-GEN-LVX-SXT-TEC-VAN resistance phenotype at twofold the bactericidal concentration within 30 mins; type: functional, organism-based; in short: as §3
Pseudomonas aeruginosa [10] = experiment: Bactericidal activity against Pseudomonas aeruginosa isolate 1 with AMP-CFZ-CIP-CTX-CXM-GEN-LVX-SXT-TET resistance phenotype assessed as concentration required for >= 3 log10 CFU/ml reduction in viable bacteria in 40% heat-inactivated human serum after 1.5 hrs by liquid microdilution assay; type: functional; in short: as §2
Staphylococcus aureus [11] = experiment: Bactericidal activity against Staphylococcus aureus isolate 1 with AMC-AMP-CIP-ERY-GEN-OXA-RIF resistance phenotype assessed as concentration required for >= 3 log10 CFU/ml reduction in viable bacteria in 20% heat-inactivated human serum after 1.5 hrs by liquid microdilution assay; type: functional; in short: as §2
[12] = test system: Stenotrophomonas maltophilia; experiment: Bactericidal activity against Stenotrophomonas maltophilia isolate 4 with AMK-CAZ-CIP-FEP-IPM-SAM-TZP resistance phenotype assessed as concentration required for >= 3 log10 CFU/ml reduction in viable bacteria in sodium phosphate buffer at pH 7.4 after 1.5 hrs by liquid microdilution assay; type: functional; in short: as §1
[13] = test system: Stenotrophomonas maltophilia; experiment: Bactericidal activity against Stenotrophomonas maltophilia isolate 2 with AMK-CIP-CTX-IPM-MEM-SAM-TZP resistance phenotype assessed as concentration required for >= 3 log10 CFU/ml reduction in viable bacteria in 20% heat-inactivated human serum after 1.5 hrs by liquid microdilution assay; type: functional; in short: as §2
Acinetobacter baumannii [14] = experiment: Bactericidal activity against Acinetobacter baumannii isolate 1 with AMP-AMC-CFZ-CIP-IPM-LVX-PIP-SXT-TET resistance phenotype assessed as concentration required for >= 3 log10 CFU/ml reduction in viable bacteria in sodium phosphate buffer at pH 7.4 after 1.5 hrs by liquid microdilution assay; type: functional; in short: as §1
Enterococcus faecium [15] = experiment: Bactericidal activity against Enterococcus faecium isolate 5 with AMP-AMC-CIP-CLI-ERY-GEN-KAN-LVX-SXT-TEC-VAN resistance phenotype assessed as concentration required for >= 3 log10 CFU/ml reduction in viable bacteria in sodium phosphate buffer at pH 7.4 after 1.5 hrs by liquid microdilution assay; type: functional; in short: as §1
[16] = test system: Stenotrophomonas maltophilia; experiment: Bactericidal activity against Stenotrophomonas maltophilia isolate 1 with AMK-CIP-CTX-IPM-MEM-SAM-TZP resistance phenotype assessed as concentration required for >= 3 log10 CFU/ml reduction in viable bacteria in sodium phosphate buffer at pH 7.4 after 1.5 hrs by liquid microdilution assay; type: functional; in short: as §1
Pseudomonas aeruginosa [17] = experiment: Antimicrobial activity against Pseudomonas aeruginosa isolate 1 with AMP-CFZ-CIP-CTX-CXM-GEN-LVX-SXT-TET resistance phenotype at twofold bactericidal concentration after 10 to 30 mins by time kill assay; type: functional, organism-based; in short: as §3
[18] = test system: Stenotrophomonas maltophilia; experiment: Antimicrobial activity against Stenotrophomonas maltophilia isolate 2 with AMK-CIP-CTX-IPM-MEM-SAM-TZP resistance phenotype assessed as assessed as time to kill at twofold bactericidal concentration; type: functional; in short: as §3
Enterococcus faecium [19] = experiment: Bactericidal activity against Enterococcus faecium isolate 3 with AMP-CIP-CTX-ERY-GEN-LVX-SXT-TEC-VAN resistance phenotype assessed as concentration required for >= 3 log10 CFU/ml reduction in viable bacteria in sodium phosphate buffer at pH 7.4 after 1.5 hrs by liquid microdilution assay; type: functional; in short: as §1
[20] = test system: Stenotrophomonas maltophilia; experiment: Bactericidal activity against Stenotrophomonas maltophilia isolate 2 with AMK-CIP-CTX-IPM-MEM-SAM-TZP resistance phenotype assessed as concentration required for >= 3 log10 CFU/ml reduction in viable bacteria in sodium phosphate buffer at pH 7.4 after 1.5 hrs by liquid microdilution assay; type: functional; in short: as §1
[21] = test system: Stenotrophomonas maltophilia; experiment: Bactericidal activity against Stenotrophomonas maltophilia isolate 2 with AMK-CIP-CTX-IPM-MEM-SAM-TZP resistance phenotype assessed as concentration required for >= 3 log10 CFU/ml reduction in viable bacteria in 40% heat-inactivated human serum after 1.5 hrs by liquid microdilution assay; type: functional; in short: as §2

H-GIFSKLAGKKLKNLLISG-NH2
Activity (Enterococcus faecium [1]): 2 µM
Activity (Staphylococcus aureus [2]): 32 µM
Activity (Pseudomonas aeruginosa [3]): 4 µM
Activity (Pseudomonas aeruginosa [4]): 1 µM
Activity (Staphylococcus aureus [5]): 8 µM
Activity (Acinetobacter baumannii [6]): 16 µM
Activity (Enterococcus faecium [7]): inactive
Activity (Staphylococcus aureus [8]): inactive
Activity (Enterococcus faecium [9]): inactive
Activity (Pseudomonas aeruginosa [10]): 128 µM
Activity (Staphylococcus aureus [11]): 64 µM
Activity [12]: 0.5 µM
Activity [13]: 8 µM
Activity (Acinetobacter baumannii [14]): 0.5 µM
Activity (Enterococcus faecium [15]): 2 µM
Activity [16]: 0.5 µM
Activity (Pseudomonas aeruginosa [17]): Active
Time [18]: 2 min
Activity (Enterococcus faecium [19]): 2 µM
Activity [20]: 0.5 µM
Activity [21]: 16 µM
